Measurements from ChEMBL document CHEMBL1131295, “Design of peptidomimetics that inhibit the association of phosphatidylinositol 3-kinase with platelet-derived growth factor-beta receptor and possess cellular activity” (J Med Chem, 1998).
Where a SMILES comes first, the peptide text is derived from it. [ ]: non-standard residue; d: D form. F2Pmp = N[C@@H](Cc1ccc(C(F)(F)P(=O)(O)O)cc1)C(=O)O; Pmp = N[C@@H](Cc1ccc(CP(=O)(O)O)cc1)C(=O)O; pY = N[C@@H](Cc1ccc(OP(=O)(O)O)cc1)C(=O)O; Nle = CCCC[C@H](N)C(=O)O

Test system: not listed separately
Assay: Binding affinity against p85 C-terminal SH2 domain to platelet-derived growth factor receptor beta using [35S]GST as radioligand
Details: not given
Summary of the method: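 Recombinant [35S]-labelled GST-p85 C-terminal SH2 fusion (E. coli, IPTG 1 mM, trans-35S label) binding to bead-bound Sf9-expressed PDGF-β receptor tyrosine kinase domain, prephosphorylated with 1 mM ATP, 10 mM MnCl2, 5 mM MgCl2.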

Row | Structure (SMILES) | IC50 [µM]
1 | CCCCN(CCCC)C(=O)[C@@H](C)NC(=O)[C@@H](NC(=O)[C@H](Cc1ccc(OP(=O)(O)O)cc1)NC(C)=O)C(C)C | 0.478
2 | CCCCCN(CCCCC)C(=O)[C@H](C)NC(=O)[C@@H](NC(=O)[C@H](Cc1ccc(C(F)(F)P(=O)(O)O)cc1)NC(C)=O)C(C)C | 0.372
3 | CC(=O)N[C@@H](Cc1ccc(OP(=O)(O)O)cc1)C(=O)N[C@H](C(=O)N[C@H](C)C(=O)NCCC1CCCCC1)C(C)C | 19
4 | CC(=O)N[C@@H](Cc1ccc(OP(=O)(O)O)cc1)C(=O)N[C@H](C(=O)N[C@@H](C)C(=O)NCCC1CCCCC1)C(C)C | > 100
5 | CCCCN(CC(N)=O)C(=O)[C@@H](C)NC(=O)[C@@H](NC(=O)[C@H](Cc1ccc(OP(=O)(O)O)cc1)NC(C)=O)C(C)C | 2.5
6 | CCCCCNC(=O)[C@H](C)NC(=O)[C@@H](NC(=O)[C@H](Cc1ccc(OP(=O)(O)O)cc1)NC(C)=O)C(C)C | 16.1
7 | CCCCCCCCN(CCCCCCCC)C(=O)[C@H](C)NC(=O)[C@@H](NC(=O)[C@H](Cc1ccc(OP(=O)(O)O)cc1)NC(C)=O)C(C)C | 3.47
8 | CCCCCCN(CCCCCC)C(=O)[C@@H](C)NC(=O)[C@@H](NC(=O)[C@H](Cc1ccc(OP(=O)(O)O)cc1)NC(C)=O)C(C)C | 0.076
9 | CCCCCN(CCCCC)C(=O)[C@@H](C)NC(=O)[C@@H](NC(=O)[C@H](Cc1ccc(OP(=O)(O)O)cc1)NC(C)=O)C(C)C | 0.22
10 | CCCCN(CCCC)C(=O)[C@H](C)NC(=O)[C@@H](NC(=O)[C@H](Cc1ccc(OP(=O)(O)O)cc1)NC(C)=O)C(C)C | 5.7
11 | CCCCCCN(CCCCCC)C(=O)[C@H](C)NC(=O)[C@@H](NC(=O)[C@H](Cc1ccc(C(F)(F)P(=O)(O)O)cc1)NC(C)=O)C(C)C | 0.446
12 | CC(=O)N[C@@H](Cc1ccc(OP(=O)(O)O)cc1)C(=O)N[C@H](C(=O)N[C@@H](C)C(=O)NCCc1ccccc1)C(C)C | > 100
13 | CCCCCN(CCCCC)C(=O)[C@H](C)NC(=O)[C@@H](NC(=O)[C@H](Cc1ccc(OP(=O)(O)O)cc1)NC(C)=O)C(C)C | 3.32
14 | CCCCCCN(CCCCCC)C(=O)[C@H](C)NC(=O)[C@@H](NC(=O)[C@H](Cc1ccc(OP(=O)(O)O)cc1)NC(C)=O)C(C)C | 2.5
15 | CC(=O)N[C@@H](Cc1ccc(OP(=O)(O)O)cc1)C(=O)N[C@H](C(=O)N[C@H](C)C(=O)NCCc1ccccc1)C(C)C | 37.6
16 | CSCC[C@H](NC(=O)[C@@H]1CCCN1C(=O)[C@@H](NC(=O)[C@H](Cc1ccc(C(F)(F)P(=O)(O)O)cc1)NC(C)=O)C(C)C)C(N)=O (Ac-[F2Pmp]VPM-NH2) | 1.45
17 | CSCC[C@H](NC(=O)[C@@H]1CCCN1C(=O)[C@@H](NC(=O)[C@H](Cc1ccc(OP(=O)(O)O)cc1)NC(C)=O)C(C)C)C(N)=O (Ac-[pY]VPM-NH2) | 0.264
18 | CSCC[C@H](NC(=O)[C@@H]1CCCN1C(=O)[C@@H](NC(=O)[C@H](Cc1ccc(OP(=O)(O)O)cc1)NC(C)=O)C(C)C)C(=O)N[C@@H](CC(C)C)C(N)=O (Ac-[pY]VPML-NH2) | 0.16
19 | CSCC[C@H](NC(=O)[C@@H]1CCCN1C(=O)[C@@H](NC(=O)[C@H](Cc1ccc(OP(=O)(O)O)cc1)NC(C)=O)C(C)C)C(=O)N[C@@H](CC(C)C)C(=O)O (Ac-[pY]VPML-OH) | 0.18
20 | CSCC[C@H](NC(=O)[C@@H]1CCCN1C(=O)[C@@H](NC(=O)[C@@H](N)Cc1ccc(C(F)(F)P(=O)(O)O)cc1)C(C)C)C(=O)N[C@@H](CC(C)C)C(=O)O (H-[F2Pmp]VPML-OH) | 0.945
21 | CSCC[C@H](NC(=O)[C@@H]1CCCN1C(=O)[C@@H](NC(=O)[C@@H](N)Cc1ccc(CP(=O)(O)O)cc1)C(C)C)C(=O)N[C@@H](CC(C)C)C(=O)O (H-[Pmp]VPML-OH) | 8.7
22 | CSCC[C@H](NC(=O)[C@H](CC(=O)O)NC(=O)[C@H](CCSC)NC(=O)[C@@H](N)Cc1ccc(OP(=O)(O)O)cc1)C(=O)N[C@@H](CO)C(=O)O (H-[pY]MDMS-OH) | 0.52
23 | CSCC[C@H](NC(=O)[C@@H]1CCCN1C(=O)[C@@H](NC(=O)[C@@H](N)Cc1ccc(OP(=O)(O)O)cc1)C(C)C)C(N)=O (H-[pY]VPM-NH2) | 0.485
24 | CSCC[C@H](NC(=O)[C@@H]1CCCN1C(=O)[C@@H](NC(=O)[C@@H](N)Cc1ccc(OP(=O)(O)O)cc1)C(C)C)C(=O)O (H-[pY]VPM-OH) | 6.85
25 | CSCC[C@H](NC(=O)[C@@H]1CCCN1C(=O)[C@@H](NC(=O)[C@@H](N)Cc1ccc(OP(=O)(O)O)cc1)C(C)C)C(=O)N[C@@H](CC(C)C)C(N)=O (H-[pY]VPML-NH2) | 0.4
26 | CSCC[C@H](NC(=O)[C@@H]1CCCN1C(=O)[C@@H](NC(=O)[C@@H](N)Cc1ccc(OP(=O)(O)O)cc1)C(C)C)C(=O)N[C@@H](CC(C)C)C(=O)O (H-[pY]VPML-OH) | 0.445
27 | CCCC[C@H](NC(=O)[C@@H]1CCCN1C(=O)[C@@H](NC(=O)[C@@H](N)Cc1ccc(OP(=O)(O)O)cc1)C(C)C)C(=O)N[C@@H](CC(C)C)C(=O)O (H-[pY]VP[Nle]L-OH) | 1.36
28 | CCCCCNC(=O)C(C)NC(=O)[C@@H](NC(=O)[C@H](Cc1ccc(OP(=O)(O)O)cc1)NC(C)=O)C(C)C (single isomer, unassigned) | 4.56

Target: Proto-oncogene tyrosine-protein kinase Src (Homo sapiens, UniProt P12931)
Sequence (P12931 2-536 limits assumed): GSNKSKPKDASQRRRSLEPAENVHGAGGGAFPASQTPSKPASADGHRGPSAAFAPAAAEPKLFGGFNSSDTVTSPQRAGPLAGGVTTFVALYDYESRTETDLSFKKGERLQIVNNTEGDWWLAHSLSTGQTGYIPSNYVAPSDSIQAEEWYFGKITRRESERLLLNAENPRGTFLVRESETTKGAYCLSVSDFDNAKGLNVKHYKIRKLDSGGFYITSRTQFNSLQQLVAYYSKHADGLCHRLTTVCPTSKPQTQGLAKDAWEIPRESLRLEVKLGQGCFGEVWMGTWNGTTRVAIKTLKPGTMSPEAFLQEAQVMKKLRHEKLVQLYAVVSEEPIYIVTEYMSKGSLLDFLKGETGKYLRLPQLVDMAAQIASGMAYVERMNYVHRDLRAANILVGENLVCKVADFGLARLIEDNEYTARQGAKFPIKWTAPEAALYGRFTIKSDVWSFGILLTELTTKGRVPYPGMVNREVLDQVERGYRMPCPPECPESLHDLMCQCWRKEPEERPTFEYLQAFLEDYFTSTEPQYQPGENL
Assay: Affinity for SH2 domain of src in Sf9 insect cells
Details: not given

Row | IC50 [µM] | Structure (SMILES)
29 | 5.9 | CSCC[C@H](NC(=O)[C@@H]1CCCN1C(=O)[C@@H](NC(=O)[C@H](Cc1ccc(OP(=O)(O)O)cc1)NC(C)=O)C(C)C)C(=O)N[C@@H](CC(C)C)C(=O)O (Ac-[pY]VPML-OH)
30 | 12.7 | CSCC[C@H](NC(=O)[C@@H]1CCCN1C(=O)[C@@H](NC(=O)[C@@H](N)Cc1ccc(OP(=O)(O)O)cc1)C(C)C)C(=O)N[C@@H](CC(C)C)C(=O)O (H-[pY]VPML-OH)
31 | > 10 | CCCC[C@H](NC(=O)[C@@H]1CCCN1C(=O)[C@@H](NC(=O)[C@@H](N)Cc1ccc(OP(=O)(O)O)cc1)C(C)C)C(=O)N[C@@H](CC(C)C)C(=O)O (H-[pY]VP[Nle]L-OH)

Target: Tyrosine-protein kinase ABL1 (Homo sapiens) (UniProt P00519)
Sequence (P00519 whole entry, the tested form may be a part): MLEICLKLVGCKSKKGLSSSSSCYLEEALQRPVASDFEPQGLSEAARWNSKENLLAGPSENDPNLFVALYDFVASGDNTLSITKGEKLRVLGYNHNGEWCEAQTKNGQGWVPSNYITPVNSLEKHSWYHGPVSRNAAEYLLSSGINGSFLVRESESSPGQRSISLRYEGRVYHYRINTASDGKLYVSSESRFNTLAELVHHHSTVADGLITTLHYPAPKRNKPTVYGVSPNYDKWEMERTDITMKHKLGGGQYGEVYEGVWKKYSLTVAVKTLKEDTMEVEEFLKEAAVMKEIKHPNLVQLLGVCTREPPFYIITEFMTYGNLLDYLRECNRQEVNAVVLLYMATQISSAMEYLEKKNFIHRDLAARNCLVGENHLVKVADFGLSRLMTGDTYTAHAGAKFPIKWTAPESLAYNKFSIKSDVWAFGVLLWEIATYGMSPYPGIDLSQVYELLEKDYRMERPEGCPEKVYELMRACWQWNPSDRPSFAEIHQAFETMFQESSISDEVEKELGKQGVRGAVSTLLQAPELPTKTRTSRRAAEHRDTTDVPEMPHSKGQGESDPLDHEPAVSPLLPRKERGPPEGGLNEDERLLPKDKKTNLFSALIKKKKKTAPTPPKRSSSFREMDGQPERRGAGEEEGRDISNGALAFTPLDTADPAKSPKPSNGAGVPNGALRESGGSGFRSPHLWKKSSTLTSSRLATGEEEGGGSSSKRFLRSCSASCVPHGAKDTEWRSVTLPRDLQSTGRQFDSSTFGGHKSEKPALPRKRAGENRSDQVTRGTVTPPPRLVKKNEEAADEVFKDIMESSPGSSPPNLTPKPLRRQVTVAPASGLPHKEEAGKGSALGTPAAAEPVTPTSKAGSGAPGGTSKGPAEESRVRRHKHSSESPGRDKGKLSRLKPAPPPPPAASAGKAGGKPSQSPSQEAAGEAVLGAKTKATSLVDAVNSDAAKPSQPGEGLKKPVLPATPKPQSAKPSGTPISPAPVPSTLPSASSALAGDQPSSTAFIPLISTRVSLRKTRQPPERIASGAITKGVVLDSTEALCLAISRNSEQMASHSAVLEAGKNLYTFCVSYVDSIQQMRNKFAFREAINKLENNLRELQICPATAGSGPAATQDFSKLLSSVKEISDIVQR
Assay: Affinity for SH2 domain of abl expressed in Sf9 insect cells
Details: concentration not given here

Row | inhibition [%] | Structure (SMILES)
32 | 60 | CSCC[C@H](NC(=O)[C@@H]1CCCN1C(=O)[C@@H](NC(=O)[C@@H](N)Cc1ccc(OP(=O)(O)O)cc1)C(C)C)C(=O)N[C@@H](CC(C)C)C(=O)O (H-[pY]VPML-OH)
